In the library only some 3.4% were active in any assay of this set; here they are far more common.
TAAR1 antagonist: human TAAR1 antagonists, primary screen, Fluo-8 calcium fluorescence, CHO RD-HGA16 cells. Trace amine-associated receptor 1 (Homo sapiens), Q96RJ0. antagonist. inhibition, % at 3 µM. actives 1.5% (n = 360,000);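 active = inhibition above a per-plate cutoff, the mean inhibition of test compounds on that plate plus 3 SD, cut at about 49% in these data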
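Test system – hTAAR1-expressing CHO RD-HGA16 cells, Gα16-coupled · Reagent – β-PEA at EC80 concentration, post-compound challenge · Compound dosing – 3 µM, single point · Timing – 140 s kinetic read after compound, 140 s after agonist · Detection – Fluo-8 intracellular calcium dye fluorescence, real-time kinetic reads · Control set – DMSO and EC80 PEA controls · Repeats – n of 1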
M1 antag: human M1 muscarinic receptor antagonists, primary screen, CHO-K1 cells, Fluo-8 calcium fluorescence, 1536-well | CHO-K1 hM1, ACh EC80 antagonist | actives 1.3% (n = 360,000) | inhibition, % at 3 µM | Muscarinic acetylcholine receptor M1 (Homo sapiens), P11229;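 active = percent inhibition above its own plate's cutoff, namely the mean of that plate's compound wells plus 3 SD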;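 note: peak over basal fluorescence ratio during 140 s after agonist addition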
Target sequence (P11229 whole entry, looked up): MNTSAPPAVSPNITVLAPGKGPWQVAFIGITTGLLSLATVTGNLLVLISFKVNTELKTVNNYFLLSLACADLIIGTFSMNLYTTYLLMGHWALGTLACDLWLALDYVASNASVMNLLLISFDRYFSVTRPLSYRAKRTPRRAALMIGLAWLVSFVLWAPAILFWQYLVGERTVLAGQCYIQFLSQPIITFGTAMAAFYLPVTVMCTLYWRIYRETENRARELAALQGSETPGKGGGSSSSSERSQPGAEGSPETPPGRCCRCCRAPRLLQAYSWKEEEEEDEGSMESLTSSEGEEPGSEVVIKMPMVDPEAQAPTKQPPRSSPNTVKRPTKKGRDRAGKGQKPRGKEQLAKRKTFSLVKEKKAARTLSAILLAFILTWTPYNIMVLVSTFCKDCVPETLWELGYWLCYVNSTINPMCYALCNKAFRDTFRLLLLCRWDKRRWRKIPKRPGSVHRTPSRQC
M1 PAM: human M1 muscarinic receptor positive allosteric modulators, primary screen, CHO-K1 cells, Fluo-8 calcium fluorescence, 1536-well. activation, % at 3 µM. actives 0.088% (n = 360,000). Muscarinic acetylcholine receptor M1 (Homo sapiens), P11229. AID 588819, 2011. CHO-K1 hM1, ACh EC20; 0% = ACh EC20, 100% = maximal ACh; in the data active = activation above about 19%, passing the limit was not always enough
TAAR1 ag: human TAAR1 agonists, primary screen, Fluo-8 calcium fluorescence, CHO RD-HGA16 cells. Trace amine-associated receptor 1 (Homo sapiens), Q96RJ0. vehicle wells 0%, saturating PEA agonist 100%. activation, % at 3 µM. actives 0.99% (n = 360,000). AID 624467, 2012;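 active = activation above the mean activation of all test compounds in the run plus 3 SD, cut at about 38% in these data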
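test system = CHO RD-HGA16 cells carrying human TAAR1 plus Gα16 | schedule = 17-24 h seeding, 75 min 37 °C dye, 30 min RT | compound dosing = 3 µM single concentration | control set = DMSO and PEA EC100 | replicates = n 1 | signal = Fluo-8 fluorescence, 5 s baseline then 140 s kinetic read | measure = percent activation vs PEA EC100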
M1 ag: human M1 muscarinic receptor agonists, primary screen, Fluo-8 calcium fluorescence, CHO-K1 cells, HTS; AID 588814, 2011; CHO-K1 hM1, agonist mode; 0% DMSO, 100% acetylcholine EC100; actives 0.33% (n = 360,000); activation, % at 3 µM; Muscarinic acetylcholine receptor M1 (Homo sapiens), P11229;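 active = activation above the run's mean compound activation plus 3 SD, cut at about 16% in these data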;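 note: peak over basal fluorescence ratio within a 140 s kinetic read after compound addition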
Numbers stand for hits; – = inactive; · = no result shown.

SMILES	TAAR1 antagonist	M1 antag	M1 PAM	TAAR1 ag	M1 ag
Cc1ccc(SC[C@H](c2ccccc2)N2CCN(C)CCC2=O)cc1	–	33	–	–	–
CC(C)c1nnc(N2C(=O)C(O)=C(C(=O)c3cccs3)C2c2ccccc2)s1 (stereo unspecified)	–	–	–	40	–
O=C(Nc1c(-c2ccc(Cl)cc2)[nH][nH]c1=O)c1ccc(Br)cc1	–	–	–	–	–
O=C(CCCn1c(=O)c2sccc2n(CC(=O)OCc2ccccc2)c1=O)NCc1ccco1	–	28	–	–	–
COc1ccc(C(=O)/C=C2\C(=O)Nc3ccc(Br)cc32)cc1	–	–	–	–	19
Cc1cc(C)nc(Nc2nc(C(N)Cc3ccc(C(F)(F)F)cc3)cs2)n1 (stereo unspecified)	–	–	–	47	–
CCOc1cccc2sc(N(CCCN(C)C)C(=O)c3ccc(S(=O)(=O)N(CC)Cc4ccccc4)cc3)nc12	55	–	–	–	–
CCOC(=O)CSc1nc2ccc(NC(=O)CSc3nnnn3Cc3ccccc3)cc2s1	53	–	–	–	–
CCOc1ccc(CCNC(=O)CN2C(=O)c3cccnc3Oc3ccc(C)cc32)cc1OCC	–	–	–	–	–
O=C(Nc1ccc(Cc2ccc(NC(=O)Nc3cccnc3)cc2)cc1)Nc1cccnc1	–	–	–	–	–
C[n+]1cn(CC(O)COCc2ccccc2)c2ccccc21 (stereo unspecified)	–	–	–	–	–
COC(=O)c1cccc(NC(=O)NC(=O)c2ccccc2Cl)c1	–	–	–	–	–
Cc1ccc(S(=O)(=O)Nc2ccc(N3CCCCC3)cc2)cc1	–	–	–	–	–
COC(=O)[C@]12C[C@H](CC(=O)NCC3CCCCC3)C(=O)N(CCC3=CCCCC3)C1=C[C@H](C(C)(C)C)O[C@@H]2C	–	·	·	–	·
Cc1ccc(CNC(=O)CN2CCCC(C)C2)cc1 (stereo unspecified)	–	–	–	–	–
CC1CCCN(C(=O)c2cccc(S(=O)(=O)NCc3ccccc3)c2)C1 (stereo unspecified)	–	–	–	–	–
O=c1c2ccc([N+](=O)[O-])cc2ncn1CCOc1ccc(Cl)cc1	64	44	–	–	–
Cc1cc(=O)oc2ccc(OCC(=O)N(Cc3ccc(F)cc3)Cc3ccco3)cc12	70	34	–	–	–
CC1CCCN(CC(=O)N2c3ccccc3Sc3ccccc32)C1 (stereo unspecified)	–	81	–	–	–
CCn1ccnc1CN1CCC(CO)(CCOc2ccccc2)CC1	–	–	–	–	–
Cc1ccc(CNC(=O)CC[C@H]2O[C@@H](n3cc(C)c(=O)[nH]c3=O)C[C@@H]2O)o1	–	–	–	–	–
CCOC(=O)C1=CCC(c2ccccc2)N(S(=O)(=O)c2ccc(C)cc2)[C@H]1CC (stereo partly specified)	–	·	·	–	·
O=C1CCCN1c1ccc(S(=O)(=O)Nc2cccnc2)cc1	–	–	–	–	–
COc1ccc2sc(N(CCCN(C)C)C(=O)c3ccc(S(=O)(=O)N(C)Cc4ccccc4)cc3)nc2c1	–	–	–	43	–
CCOC(=O)COc1ccc(S(=O)(=O)Nc2ccc(C)cc2)cc1	–	–	–	49.5	–
SMILES	TAAR1 antagonist	M1 antag	M1 PAM	TAAR1 ag	M1 ag
COc1ccc(-c2noc(N3CCC(C(=O)NCCCN4CCC(C)CC4)CC3)n2)cc1	–	32	–	–	–
O=C(NCc1ccccc1)C1=C[C@@H](c2csc3ccccc23)C[C@@H](OCc2ccc(CO)cc2)O1	–	–	–	–	–
CC(C)c1ccc(OCC(O)CNC(C)c2ccccc2)cc1 (stereo unspecified)	–	–	–	57	–
O=C(Nc1cccc([N+](=O)[O-])c1)c1ccc(CSc2ccccc2)cc1	52.2	–	–	–	–
Cc1cc(C(=O)Nc2cccc3c2O[C@H](CN(C)CC2CC2)[C@@H](C)CN([C@H](C)CO)C3=O)n(C)n1	–	–	–	43.0	–
CC(C)[N+](C)(CCOC(=O)C1c2ccccc2Oc2ccccc21)C(C)C	–	97	–	–	–
O=C(NCc1ccccc1)c1ccc(C2SCC(=O)N2Cc2ccccc2)cc1 (stereo unspecified)	–	58.6	–	–	–

Screening data (PubChem BioAssay)
